Reference: ChEMBL document CHEMBL4602632, “Synthesis and anti-Mycobacterium tuberculosis activity of imide-β-carboline and carbomethoxy-β-carboline derivatives” (Eur J Med Chem, 2020)
Values after ≈ are worked out from the molar mass of the structure shown.

How the values were obtained:
Format in all cases: functional
[1] = system: Mycobacterium tuberculosis; test: Antimycobacterial activity against Mycobacterium tuberculosis 91 harbouring KatG Ser315Thr mutant and wild type InhA assessed as reduction in bacterial growth incubated for 7 days by resazurin dye based assay
Summary of the method: (§1)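 REMA broth microdilution: DMSO stocks diluted in 7H9-OADC, standardized inoculum added, final 0.98 to 250 μg/mL; 7 days at 35 °C in normal atmosphere, then 0.01% resazurin and a further 24 h at 35 °C. Read visually. MIC is the lowest concentration preventing the blue-to-pink change. Three independent assays on different days; isoniazid reference, medium, sterility and growth ±2.5% DMSO controls.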

[2] = system: Mycobacterium tuberculosis; test: Antimycobacterial activity against Mycobacterium tuberculosis 3614 harbouring wild type KatG and InhA Ile21Thr mutant assessed as reduction in bacterial growth incubated for 7 days by resazurin dye based assay; summary of the method: as §1
[3] = system: Mycobacterium tuberculosis; test: Antimycobacterial activity against Mycobacterium tuberculosis BRF45 harbouring KatG Ser315Thr mutant and wild type InhA assessed as reduction in bacterial growth incubated for 7 days by resazurin dye based assay; summary of the method: as §1
[4] = system: Mycobacterium tuberculosis; test: Antimycobacterial activity against Mycobacterium tuberculosis 71A harbouring KatG Ser315Thr mutant and wild type InhA assessed as reduction in bacterial growth incubated for 7 days by resazurin dye based assay; summary of the method: as §1
[5] = system: Mycobacterium tuberculosis; test: Antimycobacterial activity against Mycobacterium tuberculosis BRF16 harbouring KatG Ser315Thr mutant and wild type InhA assessed as reduction in bacterial growth incubated for 7 days by resazurin dye based assay; summary of the method: as §1
[6] = system: Mycobacterium tuberculosis; test: Antimycobacterial activity against Mycobacterium tuberculosis BRF57 harbouring KatG Ser315Thr mutant and wild type InhA assessed as reduction in bacterial growth incubated for 7 days by resazurin dye based assay; summary of the method: as §1
[7] = system: Mycobacterium tuberculosis; test: Antimycobacterial activity against Mycobacterium tuberculosis 73A harbouring KatG Ser315Thr mutant and wild type InhA assessed as reduction in bacterial growth incubated for 7 days by resazurin dye based assay; summary of the method: as §1
[8] = system: Mycobacterium tuberculosis; test: Antimycobacterial activity against Mycobacterium tuberculosis 19 harbouring KatG Ser315Thr mutant and wild type InhA assessed as reduction in bacterial growth incubated for 7 days by resazurin dye based assay; summary of the method: as §1
[9] = system: Mycobacterium tuberculosis; test: Antimycobacterial activity against Mycobacterium tuberculosis BRF14 harbouring KatG Ser315Thr mutant and wild type InhA assessed as reduction in bacterial growth incubated for 7 days by resazurin dye based assay; summary of the method: as §1

Compound	MIC [1] [µM]	MIC [2] [µM]	MIC [3] [µM]	MIC [4] [µM]	MIC [5]	MIC [6] [µM]	MIC [7] [µM]	MIC [8] [µM]	MIC [9] [µM]
O=C(NN1C(=O)c2ccccc2C1=O)c1cc2c([nH]c3ccccc32)c(-c2ccc(F)cc2)n1	277.71 (≈ 125 µg/mL)	138.85 (≈ 62.5 µg/mL)	138.85 (≈ 62.5 µg/mL)	277.71 (≈ 125 µg/mL)	138.85 µM	277.71 (≈ 125 µg/mL)	138.85 (≈ 62.5 µg/mL)	138.85 (≈ 62.5 µg/mL)	138.85 (≈ 62.5 µg/mL)
O=C(NN1C(=O)c2ccccc2C1=O)c1cc2c([nH]c3ccccc32)c(-c2cccc([N+](=O)[O-])c2)n1	>523.99	261.99 (≈ 125 µg/mL)	261.99 (≈ 125 µg/mL)	>523.99	261.99 µM	>523.99	261.99 (≈ 125 µg/mL)	261.99 (≈ 125 µg/mL)	523.99 (≈ 250 µg/mL)
COC(=O)c1cc2c([nH]c3ccccc32)c(-c2ccc(N(C)C)cc2)n1	180.36 (≈ 62.3 µg/mL)	90.54 (≈ 31.3 µg/mL)	90.54 (≈ 31.3 µg/mL)	>724.32	362.16 µM	362.16 (≈ 125 µg/mL)	90.54 (≈ 31.3 µg/mL)	90.55 (≈ 31.3 µg/mL)	724.32 (≈ 250 µg/mL)
NNC(=O)c1ccncc1 [ISONIAZID]	2 (≈ 0.274 µg/mL)	4 (≈ 0.549 µg/mL)	4 (≈ 0.549 µg/mL)	4 (≈ 0.549 µg/mL)	8 µM	4 (≈ 0.549 µg/mL)	4 (≈ 0.549 µg/mL)	2 (≈ 0.274 µg/mL)	8 (≈ 1.1 µg/mL)
O=C(NN1C(=O)CCC1=O)c1cc2c([nH]c3ccccc32)c(-c2ccc(F)cc2)n1	310.86 (≈ 125 µg/mL)	155.43 (≈ 62.5 µg/mL)	77.72 (≈ 31.3 µg/mL)	310.86 (≈ 125 µg/mL)	62.5 µg/mL	310.86 (≈ 125 µg/mL)	77.72 (≈ 31.3 µg/mL)	155.43 (≈ 62.5 µg/mL)	310.86 (≈ 125 µg/mL)
O=C(NN1C(=O)c2ccccc2C1=O)c1cc2c([nH]c3ccccc32)c(-c2ccccc2)n1	289.27 (≈ 125 µg/mL)	144.64 (≈ 62.5 µg/mL)	144.64 (≈ 62.5 µg/mL)	289.27 (≈ 125 µg/mL)	289.27 µM	289.27 (≈ 125 µg/mL)	144.64 (≈ 62.5 µg/mL)	144.64 (≈ 62.5 µg/mL)	289.27 (≈ 125 µg/mL)
